Results: ChEMBL document CHEMBL3593165, “Enzymatic synthesis of bile acid derivatives and biological evaluation against Trypanosoma cruzi” (Bioorg Med Chem, 2015)
Active and inactive are the calls of the source. The rule behind the calls is not given here.

What was measured:
Trypanosoma cruzi [1] = experiment: Antiparasitic activity against Trypanosoma cruzi strain CL Brener epimastigotes after 12 days by ELISA reader; assay type: functional; conditions: 288 h
Outline: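 CL Brener epimastigotes grown at 28 °C in LIT medium with 10% heat-inactivated FBS, hemin, streptomycin and penicillin. Seeded at final 5 × 10^6 cells/mL and exposed to compounds across 0.14–300 µM for 12 days at 28 °C. DMSO vehicle, final ≤0.5% (v/v). Growth read daily at 600 nm. IC50 taken from dose-response curves from three independent assays.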

Trypanosoma cruzi [2] = experiment: Antiparasitic activity against Trypanosoma cruzi strain CL Brener epimastigotes at 300 uM after 12 days by ELISA reader; assay type: functional
Outline: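 T. cruzi CL Brener epimastigotes were grown at 28 °C in LIT medium with 10% heat-inactivated FBS, […], streptomycin and penicillin. Cells were seeded at 5 × 10^6 cells/mL with compound (0.14–300 µM, DMSO ≤0.5% v/v final) for 12 days at 28 °C. Benznidazole served as positive control, with drug-free and parasite-free controls. Growth was read daily at 600 nm in three independent assays.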

SMILES	IC50 (Trypanosoma cruzi [1]) [µM]	inhibition (Trypanosoma cruzi [2])
CCOC(=O)CC[C@@H](C)[C@H]1CC[C@H]2[C@@H]3CC[C@@H]4C[C@H](O)CC[C@]4(C)[C@H]3CC[C@]12C	266	
C[C@H](CCC(=O)O)[C@H]1CC[C@H]2[C@@H]3[C@H](O)C[C@@H]4C[C@H](O)CC[C@]4(C)[C@H]3CC[C@]12C [CHENODIOL]	236	inactive
CCOC(=O)CC[C@@H](C)[C@H]1CC[C@H]2[C@@H]3[C@H](O)C[C@@H]4C[C@H](OC(C)=O)CC[C@]4(C)[C@H]3CC[C@]12C	8.6	
CC(=O)O[C@@H]1CC[C@@]2(C)[C@@H](C1)C[C@@H](OC(C)=O)[C@@H]1[C@@H]2CC[C@]2(C)[C@@H]([C@H](C)CCC(=O)O)CC[C@@H]12	22.8	
CC(=O)O[C@@H]1CC[C@@]2(C)[C@@H](C1)C[C@@H](O)[C@@H]1[C@@H]2CC[C@]2(C)[C@@H]([C@H](C)CCC(=O)O)CC[C@@H]12		inactive
CCOC(=O)CC[C@@H](C)[C@H]1CC[C@H]2[C@@H]3[C@H](O)C[C@@H]4C[C@H](O)CC[C@]4(C)[C@H]3CC[C@]12C		inactive
CC(=O)O[C@H]1C[C@H]2[C@@H](CC[C@@H]3C[C@H](O)CC[C@@]32C)[C@@H]2CC[C@H]([C@H](C)CCC(=O)O)[C@@]12C		inactive
CCOC(=O)CC[C@@H](C)[C@H]1CC[C@H]2[C@@H]3CC[C@@H]4C[C@H](O)CC[C@]4(C)[C@H]3C[C@H](O)[C@]12C		inactive
CC(=O)O[C@@H]1CC[C@@]2(C)[C@H](CC[C@@H]3[C@@H]2C[C@H](O)[C@]2(C)[C@@H]([C@H](C)CCC(=O)O)CC[C@@H]32)C1		inactive
CCOC(=O)CC[C@@H](C)[C@H]1CC[C@H]2[C@@H]3CC[C@@H]4C[C@H](OC(C)=O)CC[C@]4(C)[C@H]3C[C@H](O)[C@]12C		inactive
CCOC(=O)CC[C@@H](C)[C@H]1CC[C@H]2[C@@H]3CC[C@@H]4C[C@H](OC(C)=O)CC[C@]4(C)[C@H]3CC[C@]12C		inactive
CCOC(=O)CC[C@@H](C)[C@H]1CC[C@H]2[C@@H]3[C@H](OC(C)=O)C[C@@H]4C[C@H](O)CC[C@]4(C)[C@H]3CC[C@]12C	295	
